Assay results as given in PubChem BioAssay AID743061 (The Scripps Research Institute Molecular Screening Center, 2013).

biological target: Methionine--tRNA ligase, mitochondrial (Homo sapiens) (UniProt Q96GW9); assay: inhibitors of human mitochondrial MetRS, late-stage follow-up, selectivity assay for T. brucei MetRS inhibitor project, biochemical, radioactivity, round 1 (AID 743061); settings: recombinant human mtMetRS, [3H]Met tRNA charging, at 1 µM, stronger effect = higher value;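 further: 0% = DMSO with full reaction and 100% = DMSO wells lacking tRNA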
Method in brief: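 System: human mitochondrial MetRS enzyme / Buffer or medium: pH 8.0 reaction buffer containing 2.5 mM ATP / Probe or stimulus: 240 nM [3H]methionine with bulk E. coli tRNA acceptor / Doses: 10 and 1 µM / Times: 15 min compound–enzyme preincubation, then 1 h reaction at room temperature / Detection: scintillation counts of TCA-precipitated charged tRNA on filters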

**Q.** For `O=C(N/C(=C\c1cccnc1)c1nc2ccccc2[nH]1)c1cccc(Br)c1`, which inhibition is on record?
**A.** Its inhibition is -19.7%.

**Q.** `O=C(NCCc1nc2ccccc2[nH]1)c1ccc(Cl)c(Cl)c1` was tested. Which inhibition did it give?
**A.** Its inhibition is 2.38%.

**Q.** Which inhibition does the source give for `O=C(CCC(=O)Nc1cccc([N+](=O)[O-])c1)NN=Cc1cccs1` here?
**A.** Its inhibition is -28.9%.

**Q.** For `O=C(NCCc1nc2ccccc2[nH]1)c1ccc(Cl)cc1Cl`, which inhibition is on record?
**A.** Its inhibition is 16.4%.

**Q.** For `O=C(NCc1nc2ccccc2[nH]1)C1=C[C@H](c2ccc3c(c2)OCO3)C[C@H](OCCCCO)O1`, which inhibition is on record?
**A.** Its inhibition is -10.7%.

**Q.** Which inhibition does the source give for `O=C(CSC1CC(=O)N(c2cccc(Cl)c2)C1=O)Nc1ccc(Br)cc1` (centres undefined) here?
**A.** Its inhibition is -12.3%.

**Q.** Which inhibition does the source give for `COc1ccc(CCN(C(=S)Nc2ccccc2)C2CC(=O)N(c3ccc(Cl)cc3)C2=O)cc1` (centres undefined) here?
**A.** Its inhibition is 10.6%.

**Q.** Which inhibition does the source give for `Clc1ccc(OCCSCc2nc3ccccc3[nH]2)cc1` here?
**A.** The inhibition was -20%.

**Q.** Which inhibition does the source give for `COc1ccccc1NC(=O)CSc1nnc2c(n1)[nH]c1ccc(C)cc12` here?
**A.** The inhibition was -3.56%.

**Q.** How did the inhibition turn out when `O=C(NCc1nc2ccccc2[nH]1)C1=C[C@@H](c2ccc3c(c2)OCO3)C[C@@H](OCCCCO)O1` was run?
**A.** The inhibition was -3.63%.

**Q.** How did the inhibition turn out when `CN(CC(=O)Nc1ccc(Cl)cc1)C(=O)c1ccc(-n2cncn2)c([N+](=O)[O-])c1` was run?
**A.** The inhibition was -36.7%.

**Q.** Which inhibition does the source give for `O=C(NCc1nc2ccccc2[nH]1)C1=C[C@H](c2csc3ccccc23)C[C@H](OCCCCO)O1` here?
**A.** Its inhibition is -9.21%.

**Q.** How did the inhibition turn out when `O=C(NNC(=O)c1ccc(-n2cncn2)c([N+](=O)[O-])c1)c1ccc(Cl)cc1` was run?
**A.** The inhibition was -30.3%.

**Q.** For `COc1ccc(CCN(C(=O)c2cccc(F)c2)C2CC(=O)N(c3ccc(Br)cc3)C2=O)cc1` (centres undefined), which inhibition is on record?
**A.** Its inhibition is -8.56%.

**Q.** How did the inhibition turn out when `O=C(CC(=O)Nc1cccc(Cl)c1)NN=Cc1ccccc1` was run?
**A.** The inhibition was -18.3%.

**Q.** `CCCCCCCCCC1NC(C(=O)O)Cc2c1[nH]c1ccccc21` (centres undefined) was tested. Which inhibition did it give?
**A.** Its inhibition is -2.41%.

**Q.** `COc1ccccc1-n1c(SCC(=O)Nc2ccc(Cl)cc2)nc(O)c(Cc2ccccc2)c1=O` was tested. Which inhibition did it give?
**A.** Its inhibition is -31.6%.

**Q.** `COc1ccccc1NS(=O)(=O)c1cccc(NC(=O)Nc2ccccc2)c1` was tested. Which inhibition did it give?
**A.** Its inhibition is -9.69%.

**Q.** For `COc1ccc(OCC(O)CNC(=O)Nc2ccc(Cl)cc2)cc1` (centres undefined), which inhibition is on record?
**A.** The inhibition was -6.26%.

**Q.** Which inhibition does the source give for `CCOC(=O)N1CCC(Nc2c(Nc3ccc(F)cc3)c(=O)c2=O)CC1` here?
**A.** The inhibition was -8.53%.

**Q.** With `COc1cccc(NC(=O)C2CC(=O)n3c(nc4ccccc43)N2)c1` (centres undefined) as the molecule, how does the inhibition read?
**A.** The inhibition was 1.46%.

**Q.** Which inhibition does the source give for `O=C(Cn1cc(C(=O)C(=O)N2CCOCC2)c2ccccc21)Nc1cccc(C(F)(F)F)c1` here?
**A.** The inhibition was -22.4%.

**Q.** How did the inhibition turn out when `Clc1ccc(-c2nnc(SCc3nc4ccccc4[nH]3)o2)c(Cl)c1` was run?
**A.** Its inhibition is -3.17%.

**Q.** How did the inhibition turn out when `CC(=O)N(CCc1ccccc1)C1CC(=O)N(c2ccc(Cl)cc2)C1=O` (centres undefined) was run?
**A.** Its inhibition is -19.9%.

**Q.** Which inhibition does the source give for `CCO[C@H]1OC(C(=O)NCc2nc3ccccc3[nH]2)=C[C@@H](c2ccc(Br)cc2)[C@@H]1CCCO` here?
**A.** Its inhibition is -15%.

**Q.** Which inhibition does the source give for `CC(C)(C)[C@H]1C=C(C(=O)NCc2nc3ccccc3[nH]2)O[C@@H](OCc2ccc(CO)cc2)C1` here?
**A.** Its inhibition is -20.5%.

**Q.** Which inhibition does the source give for `CC(=O)c1cn(CC(=O)Nc2cccc(C(F)(F)F)c2)c2ccccc12` here?
**A.** The inhibition was -20.4%.

**Q.** With `O=C(CN1CCSC1=NCc1ccccc1)c1ccc(Cl)c(Cl)c1` as the molecule, how does the inhibition read?
**A.** The inhibition was -25.1%.

**Q.** Which inhibition does the source give for `CCN(CC)C(=O)C(=O)c1cn(CC(=O)Nc2cccc(C(F)(F)F)c2)c2ccccc12` here?
**A.** The inhibition was -0.41%.

**Q.** `O=C(NCc1nc2ccccc2[nH]1)C1=C[C@H](C2CC2)C[C@H](OCc2ccc(CO)cc2)O1` was tested. Which inhibition did it give?
**A.** Its inhibition is 7.99%.

**Q.** With `O=C(C[C@H]1C(=O)N(Cc2ccccc2)C[C@@H]1c1ccc(Br)cc1)Nc1ccc(Br)cc1` as the molecule, how does the inhibition read?
**A.** Its inhibition is -13%.

**Q.** `CC(=O)c1ccc(N2CCN(C(=O)CCCn3c(=O)[nH]c4ccc(Br)cc4c3=O)CC2)cc1` was tested. Which inhibition did it give?
**A.** The inhibition was -14.1%.

**Q.** Which inhibition does the source give for `CN(Cc1cc(Cl)cc(Cl)c1)[C@H]1C[C@H]2c3[nH]c4ccccc4c3CCN2C(=O)[C@H]1CO` here?
**A.** Its inhibition is 14%.

**Q.** How did the inhibition turn out when `CCN(CC)C(=O)C(=O)c1cn(CC(=O)Nc2ccccc2OC)c2ccccc12` was run?
**A.** Its inhibition is -10.6%.
